# An excerpt weighted towards active compounds, which were near 12% of everything screened.
# WT yeast gro inh: growth inhibition of WT yeast, mitochondrial fusion screen; mitochondrial fusion phenotypic screen, WT strain; inhibition, % at 10 µM; 2.1% of 190,000 active; in the data active = inhibition above about 58%; tested in S. cerevisiae
# Diaphorase act: activates diaphorase or chemically reduces, flagging diaphorase assay artifacts. Diaphorase/resazurin coupled assay, resorufin fluorescence, 16 min; active compounds read high; 1 = vehicle wells, 0 = NADH-free wells. activation factor at 20 µM. 0.005% of 190,000 active. AID 1229;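 active = diaphorase activity raised at least twofold by the compound at 20 µM; inactive = activation factor below 2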
#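 Material: Clostridium kluyveri diaphorase, purified enzyme; Quantity: enzyme 0.07 U/mL final; Medium: HEPES pH 7.4 buffer with MgCl2 and Tween 20; Dosing: single compound dose of 20 µM, 1% DMSO final; Schedule: 16 min reaction at room temperature; Measured by: red resorufin fluorescence at 544/590 nm excitation/emission.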
# Cl transport mod: modulators of human KCC2 chloride dependent transport; KCC2 cells, thallium flux FluoZin-2 fluorescence; B-score of Tl+ flux slope (higher = more flux/activation; lower = inhibition) at 10 µM; 2.2% of 190,000 active; AID 1456;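 active = thallium flux slope and its plate-corrected score both differing from the plate sample mean at a set confidence after two filtering rounds, in either direction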;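 note: slope of fluorescence scaled to starting intensity during 10 to 20 s after thallium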
# ROMK mod: human ROMK K+ channel modulation, primary screen; 2% of 130,000 active; B-score at 10 µM; Tet-inducible ROMK, thallium flux fluorescence; actives lie on both sides; P48048;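 active = signal ratio slope over the read window, or its plate-corrected B-score, at least 3 SD from the plate mean, either direction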;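 note: B-score of the F/F0 ratio slope over 7 to 12 s after thallium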
# Target sequence (P48048 whole entry, looked up): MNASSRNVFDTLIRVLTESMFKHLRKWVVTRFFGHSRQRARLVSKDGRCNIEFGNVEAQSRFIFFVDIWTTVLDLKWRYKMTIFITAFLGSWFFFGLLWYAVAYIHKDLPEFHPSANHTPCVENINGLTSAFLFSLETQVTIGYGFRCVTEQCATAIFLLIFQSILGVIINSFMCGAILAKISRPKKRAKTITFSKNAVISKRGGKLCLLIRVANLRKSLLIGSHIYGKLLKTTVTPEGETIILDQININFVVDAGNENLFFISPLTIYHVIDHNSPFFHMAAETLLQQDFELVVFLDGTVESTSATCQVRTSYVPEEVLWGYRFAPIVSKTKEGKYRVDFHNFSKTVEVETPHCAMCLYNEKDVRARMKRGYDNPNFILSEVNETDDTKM
# Diaphorase inh: counter-screen for diaphorase-based assays: diaphorase inhibitors and chemical oxidizers. diaphorase resazurin-to-resorufin fluorescence, NADH, 16 min; bacterial (C. kluyveri) enzyme, not human. 0.69% of 190,000 active. inhibition, % at 20 µM;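 active = primary screen inhibition at 20 µM above a set limit, cut at about 50% in these data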
#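 Assay system – diaphorase enzyme from Clostridium kluyveri · Amount – diaphorase 0.14 U/mL (working solution) · Times – reaction incubation of 16 min at room temperature · Controls – No-NADH positive control and DMSO neutral control · Signal – resorufin fluorescence 544/590 nm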
# L major viab: reduces viability of Leishmania major promastigotes; inhibition, % at 10 µM; 9% of 200,000 active; resazurin fluorescence viability; AID 1063; in the data active = inhibition above about 50%;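 note: promastigotes grown with compound for 44 hours at 28 °C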
# Hits are given with their value; i = inactive; nt = not tested or not shown.
SMILES,WT yeast gro inh,Diaphorase act,Cl transport mod,ROMK mod,Diaphorase inh,L major viab
COc1cc(NC(=O)CSc2nc3ccccc3n2-c2ccccc2)c(C)cc1[N+](=O)[O-],i,i,i,i,i,55
CC1CCN(S(=O)(=O)c2cc(C(=O)N3CCN(c4ncccn4)CC3)ccc2Br)CC1,i,i,i,i,i,85
Cn1c(=O)n(C)c2cc(NC(=O)c3cccc([N+](=O)[O-])c3)c(Br)cc21,i,i,i,i,i,60
CCN(CC)S(=O)(=O)c1cccc(NC(=O)COC(=O)/C=C/c2ccco2)c1,i,i,i,nt,i,57
CN1CCN(CCC(=O)N2c3ccccc3Sc3ccc(Cl)cc32)CC1,i,i,nt,i,i,100.8
COc1ccc(OC)c(C2=NOC(C(=O)N3CCCc4ccccc43)C2)c1 (stereo not given),i,i,i,i,i,i
Cc1ccc(C)n1-c1ccc(C(=O)Nc2ccccc2)cc1,i,i,i,i,i,i
COc1ccc(C(NC(=O)C(C)C)c2ccc3cccnc3c2O)cc1 (stereo not given),nt,nt,i,i,nt,nt
COc1cc(CNC2CCCC2)cc(OC)c1OC,i,i,i,i,i,i
CC(=O)C1=C(C)NC(SCSc2ccccc2)=C(C#N)C1c1cccnc1 (stereo not given),i,i,i,nt,i,99.9
C=C1/C(=C\C=C2/CCC[C@]3(C)[C@@H]([C@H](C)CCCC(C)(C)O)CC[C@@H]23)C[C@@H](O)C[C@@H]1O,94,i,i,nt,i,nt
CC1=CC2CC1C1C(=O)N(c3ccc(S(=O)(=O)Nc4nc(C)cc(C)n4)cc3)C(=O)C21 (stereo not given),i,i,i,nt,i,52.0
Cc1ccc(NCc2ccccc2OCc2ccccc2F)cc1,i,i,i,nt,i,i
COc1cc(CNc2ncnc3c2[nH]c2ccc(C)cc23)cc(OC)c1,nt,nt,i,i,nt,nt
CCC(NC(=O)CCl)c1ccc(C)cc1 (stereo not given),i,i,i,i,i,i
Cc1ccc2c(c1)N/C(=C(\C=C(/Cl)[N+](=O)[O-])[N+](=O)[O-])N2,i,i,i,i,74.9,i
COCc1ccc(C(=O)N2CCCC(CCC(=O)NCc3ccccc3F)C2)o1 (stereo not given),i,i,nt,i,i,i
COc1ccc(/C=N/NC(=O)C(Cc2c[nH]c3ccccc23)NC(=O)OCC(C)C)cc1[N+](=O)[O-] (stereo not given),i,i,nt,nt,i,99.4
Cn1c(N2CCOCC2)c(/C=N/OC(=O)c2cccnc2Cl)c2ccccc21,i,i,i,i,i,100
Cc1cc(C)nc(-n2nc(C)cc2NC(=O)c2cccc(S(=O)(=O)N3CCOCC3)c2)n1,i,i,nt,i,i,i
CC(C)CC(c1nnnn1CC1CCCO1)N1CCN(c2nc3ccccc3s2)CC1 (stereo not given),i,i,i,nt,i,91
CCS(=O)(=O)NCC(c1cccnc1)N1CCN(c2ccc(F)cc2)CC1 (stereo not given),i,i,nt,i,i,69
CCn1c2ccccc2c2nnc(SCc3ccccc3)nc21,58.2,i,i,nt,i,i
Oc1ccc(C[C@@H]2CNC(=S)N2CCCCC2CCCCC2)cc1,91,i,i,nt,i,i
CCc1nnc(NC(=O)c2cccc(C(=O)Nc3nnc(CC)s3)n2)s1,63,i,i,nt,i,99
SMILES,WT yeast gro inh,Diaphorase act,Cl transport mod,ROMK mod,Diaphorase inh,L major viab
O=S(=O)(c1ccc(OCC(O)CN2CCC(Cc3ccccc3)CC2)cc1)N1CCOCC1 (stereo not given),i,i,i,nt,i,99.7
O=C(O)c1cc(-c2ccc(/C=N/NC(=S)Nc3ccccc3)o2)ccc1Cl,i,i,i,i,i,i
COC(=O)c1ccc(CO/N=C(\NC(C)=O)c2nonc2NC(C)=O)cc1,i,i,i,i,i,i
Cc1cccc(CN2CCN(CCCc3ccccc3)CC2)c1,i,i,i,i,i,96
COC(=O)CSc1nc2ccccn2c(=O)c1C=O,i,i,i,i,i,i
COc1cc(CNCCO)ccc1OCC(=O)Nc1ccc(Br)cc1,i,i,i,nt,i,100
Cc1sc2nc(C(C)C)nc(SCC(=O)N3c4ccccc4CC3C)c2c1C (stereo not given),i,i,65,i,i,94
Cc1ccc(O)c(NC(=O)c2cc3nc4c(c(C(F)(F)F)n3n2)CCc2ccccc2-4)c1,i,i,nt,nt,i,i
Cc1cccc(N2CCN(C(=O)Cc3ccc(Br)cc3)CC2)c1C,i,i,i,i,i,i
COc1ccc(OC)c(CN2CCC(C(=O)N3CCN(c4ccccc4F)CC3)CC2)c1,i,i,i,i,i,i
CC(=O)N(C)c1ccc(NC(=O)COc2ccc(Br)cc2C)cc1,i,i,i,i,i,i
CC(c1nnnn1C1CCCCC1)N(Cc1ccccc1)Cc1cccnc1 (stereo not given),i,i,i,nt,i,92
Cc1cccc2cc(CN(Cc3ccccc3)C(=O)N3CCOCC3)c3nnnn3c12,nt,nt,i,i,nt,i
Cc1ccc(C(=O)CN(C(=O)c2ccc(Cl)cc2)N2C(=O)c3ccccc3C2=O)cc1,i,i,nt,i,i,i
COCCn1c(SCC(=O)Nc2cc(C(C)(C)C)nn2-c2ccccc2)nc2ccccc2c1=O,i,i,i,i,i,54
O=C(CN1CCCC1)N/N=C/c1ccc(-c2cccc(Cl)c2)o1,i,i,i,nt,i,100.5
CN(Cc1ccccc1)C(=O)c1cccc(NC(=O)c2ccco2)c1,i,i,i,i,i,100
CNCCCNCc1ccc(SC)cc1,i,i,i,i,i,i
CC(Oc1ccccc1)C(=O)NNC(=O)c1ccccn1 (stereo not given),i,i,i,i,i,79
COC(=O)c1ccc2c(c1)S(=O)(=O)NC(=NCc1ccco1)S2,i,i,i,nt,i,96
CCOc1ccc2c(c1)-c1c(ssc1=S)C(C)(C)N2C(=O)CSC1=NCCS1,i,i,i,i,i,96.4
CCOc1ccc(C(=O)NC(=S)NC2CCCC2)cc1[N+](=O)[O-],i,i,i,nt,i,58
COCCN(C(=S)Nc1cccc(C)c1)C(C)c1cccs1 (stereo not given),59,i,i,nt,i,i
COc1ccc(C(=O)Nc2c(C)ccc3nsnc23)cc1[N+](=O)[O-],i,i,i,nt,i,83
CN(C)S(=O)(=O)c1ccc(NC(=O)CSc2nc3ccccc3n2-c2ccccc2)cc1,i,i,i,i,i,100
SMILES,WT yeast gro inh,Diaphorase act,Cl transport mod,ROMK mod,Diaphorase inh,L major viab
FC(F)(F)c1nnc(-c2ccccc2)nc1Sc1ccc(Cl)cc1,i,i,i,nt,i,i
Cc1cccc(C(=O)NC(=S)NNC(=O)c2ccc(Cl)cc2)c1,i,i,42,5.3,i,i
O=C(Nc1ccccc1Cl)ON=C1c2ccccc2-c2ccccc21,i,i,i,i,i,i
COCCN1CCN(c2cc(-c3ccccc3)nc3cc(-c4cccc(F)c4)nn23)CC1,77,i,i,i,i,87
CCOc1ccc(CN2CCN(C/C=C/c3ccc(OC)cc3)CC2CCO)cc1 (stereo not given),i,i,i,i,i,i
CCOC(=O)C1CCCCN1Cc1cn(C)nc1-c1ccccc1F (stereo not given),nt,nt,i,nt,nt,nt

# Screening data as filed in PubChem.
